Laboratory results published in the EternaBench riboswitch data.

Tested on: MS2 coat protein
Assay: apparent Kd, MS2 coat protein; higher = weaker binding; RNA-MaP array; FMN 200 µM where present
How it was run: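 On Illumina sequencing-chip clusters, designs were transcribed by stalled E. coli RNA polymerase and titrated with SNAP-549-labelled MS2 coat protein (0.7 or 1.5 nM, doubling to 3 µM), without and then with constant ligand, in 100 mM Tris-HCl pH 7.5, 80 mM KCl, 4 mM MgCl2, BSA, DTT, yeast tRNA and Tween-20. Apparent Kd is the median of filtered per-cluster curve fits to green signal normalised to red-channel RNA signal and control-cluster median Fmax.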

[1] = designed as: ON switch for flavin mononucleotide, no ligand
[2] = ligand present: flavin mononucleotide, designed as: ON switch for flavin mononucleotide
[3] = designed as: OFF switch for flavin mononucleotide, no ligand
[4] = ligand present: flavin mononucleotide, designed as: OFF switch for flavin mononucleotide

Sequence: GCGAUUUUGUAAGGAUAUAUACGAGUUUCAAGUGUAGAAGGUACUUACAUGAGGAUCACCCAUGUAUACAUGGAUAAUAGUCGC
- apparent Kd [1]: 0.269 µM
- apparent Kd [2]: 0.136 µM

Sequence: GCGCGCGCAGGAUAUACAAUGGGCCCGGGAAACCGGGCCCUACAUGAGGAUCACCCAUGUAGAAGGGUGUGUGU
- apparent Kd [3]: 0.606 µM
- apparent Kd [4]: 0.468 µM

Sequence: GCGCGCGCCGCAGGAUAUGGUUUGUUCGUUGAACCAGAAGGGCGACAUGAGGAUCACCCAUGUACAUGAGGAUCACCCAUGUGC
- apparent Kd [3]: 0.0592 µM
- apparent Kd [4]: 0.051 µM

Sequence: GCGCGGAACCUAGGAUAUCCGGCAUGGACGGGUGGUAGGUCUCCCACAUGAGGAUCACCCAUGUAGGAGAAGGAGGAUCACGGG
- apparent Kd [3]: 0.00617 µM
- apparent Kd [4]: 0.00683 µM

Sequence: GCGCUGCGUCAGAAGGGCCGAAAAGAGAAGACGGCAGGAUAUGACAUGAGGAUCACCCAUGUACACGUCGCCGUGGGUGUUGGA
- apparent Kd [3]: 0.0579 µM
- apparent Kd [4]: 0.065 µM

Sequence: GCGCUUAUACAGAAGGCCAGUUACAUGAGGAUCACCCAUGUUAGAUUGUGGAGGAUAUGUGUUUUAUUACAGAUAGUUGAGCGC
- apparent Kd [1]: 0.0134 µM
- apparent Kd [2]: 0.00684 µM

Sequence: GCGCUUAUACAGAAGGCCAUAUACAUGAGGAUCACCCAUGUUACAUGGUGGAGGAUAUGUUAUUAAGUACAGGUAGAUGAGCGC
- apparent Kd [1]: 0.00598 µM
- apparent Kd [2]: 0.00538 µM

Sequence: GCGGGAGGAGGAUAUACAAUCGUGUGACCCGGACCCUAUGGACAUGAGGAUCACCCAUGUAGAAGGUUUCCCUU
- apparent Kd [3]: 0.112 µM
- apparent Kd [4]: 0.568 µM

Sequence: GCGUAACAUGAGGAUCACCCAUGUGCCCGAGAAUUCGGGCCGAGAAGGGUGACCGGACGUAUGGCACAGGAUAUCGACGUUGUG
- apparent Kd [1]: 0.0252 µM
- apparent Kd [2]: 0.0121 µM

Sequence: GCGUAUAAGGUGUAGCUAGACAUUCAAGAAGGGUGAAGAACAUGAGGAUCACCCAUGUAGUAGGUACAGGAUAUUGAUUUACGC
- apparent Kd [1]: 0.656 µM
- apparent Kd [2]: 0.372 µM

Sequence: GCGUAUAUAUGAUUUAUAAAACAGUCAGAAGGUGAGAAGACGACAUGAGGAUCACCCAUGUUAUUCAAGGAUAUGAUAAUGCGC
- apparent Kd [1]: 0.0131 µM
- apparent Kd [2]: 0.00774 µM

Sequence: GCGUCAGAAUUAAUUGUGACAGACAGAAGGCAAUAGUAUGUGACAGACAUGAGGAUCACCCAUGUUGAGGAUAUGUAUUGACAC
- apparent Kd [3]: 0.0066 µM
- apparent Kd [4]: 0.00736 µM

Sequence: GCGUCAGAAUUAAUUGUGACAGACAGAAGGCAAUAGUUCAUGUCAGACAUGAGGAUCACCCAUGUUGAGGAUAUGUAUUUACUC
- apparent Kd [3]: 0.00754 µM
- apparent Kd [4]: 0.00835 µM

Sequence: GCGUCCCGCAGAGGAUAUGUUGUUCCGCCUACAUGAGGAUCACCCAUGUCAAAGGGCUGAUCCCGACAGAAGGCUGAAGGAUAC
- apparent Kd [1]: 0.13 µM
- apparent Kd [2]: 0.138 µM

Sequence: GCGUGGUUCUAGAAGGUGCUAGCGAUAAGCUAGCAAGGAUAUAGACAUGAGGAUCACCCAUGUCUUUGUGAAAUCGACACACGC
- apparent Kd [3]: 0.00558 µM
- apparent Kd [4]: 0.00639 µM

Sequence: GCGUUAGUAUCACAUGUAUUACAUGAGGAUCACCCAUGUUACUAGGAUAUGUAUUAGUAUUAUCAACAGAAGGAGUAAUAACGC
- apparent Kd [3]: 0.0125 µM
- apparent Kd [4]: 0.0176 µM

Sequence: GCGUUCAUGUAGAAGGUACCUACAACAUAUUAUAAACGCUAGACACAUGAGGAUCACCCAUGUUGUAAGGAUAUACAUGAACGC
- apparent Kd [1]: 0.049 µM
- apparent Kd [2]: 0.022 µM

Sequence: GCGUUCUUGUAGAAGGUACAUAAAAUCUAUUUUUAACACAUGAAACAUGAGGAUCACCCAUGUUGUAAGGAUAUACAUGAACGC
- apparent Kd [1]: 0.00703 µM
- apparent Kd [2]: 0.00588 µM

Sequence: GCGUUGUUGUAGAAGGUACAUGAAUACUUUUAUUACCUCAAGUAACAUGAGGAUCACCCAUGUAGUAAGGAUAUACAUGAACGC
- apparent Kd [1]: 0.0351 µM
- apparent Kd [2]: 0.0243 µM

Sequence: GCGUUUACGGUUGACACUUAGCGAGAGGAUAUGGAAAACAAGACAUGAGGAUCACCCAUGUACUAUCAGAAGGCUCGAGUACGC
- apparent Kd [1]: 0.00865 µM
- apparent Kd [2]: 0.00529 µM

Sequence: GCUAAUAUUUUGUUAAAUGUAUUUUGAGAAGGCAUACACAUGAGGAUCACCCAUGUAAUUUGUAAUGAGGAUAUCAUGAUGUGC
- apparent Kd [1]: 0.115 µM
- apparent Kd [2]: 0.0315 µM

Sequence: GCUACUUAUUUUAAUUAUGAUUUACUAGAAGGUAGAUACAUGAGGAUCACCCAUGUUUAGAGUUCUAAGGAUAUAGUUUUUAGC
- apparent Kd [1]: 0.00825 µM
- apparent Kd [2]: 0.00724 µM

Sequence: GCUAGAGCAGGAUAUCUAGAUCCACACAUGAGGAUCACCCAUGUACAGUCGAAAGACUGAAGAGAAGGGCUCUAGC
- apparent Kd [3]: 0.0697 µM
- apparent Kd [4]: 0.0927 µM

Sequence: GCUAGUAUUGCAGGAUAUUGAUAUUAAUUAUGGCAAGAAGGGCAUUACAUGAGGAUCACCCAUGUUUUCCUUAGUCAUACUAGC
- apparent Kd [3]: 0.00533 µM
- apparent Kd [4]: 0.00539 µM

Sequence: GCUAUAGAUGUAGGAUAUCAUAUAGAAGCUAUGUGAGAAGGACAUGAGGAUCACCCAUGUCAAUGGAUGGAGCGAAGUUAUGGC
- apparent Kd [3]: 0.0434 µM
- apparent Kd [4]: 0.0577 µM

Sequence: GCUAUAGAUGUAGGAUAUCAUAUAGAAGCUAUGUGAGAAGGACAUGAGGAUCACCCAUGUCAAUGGCUGGAGCGAAGUUAUGGC
- apparent Kd [3]: 0.0304 µM
- apparent Kd [4]: 0.0352 µM

Sequence: GCUAUAGAUGUAGGAUAUGAUAUAGAAGCUAUGUCAGAAGGACAUGAGGAUCACCCAUGUCAAUGGAUGGAGAGAAGAUAUGGC
- apparent Kd [3]: 0.0642 µM
- apparent Kd [4]: 0.0693 µM

Sequence: GCUCGGAGAGGAUAUACAUGAGGAUCACCCAUGUAGGUAAGCAGCGAUGGCAGUCCAUGUAGAAGGUUCAGGUG
- apparent Kd [3]: 0.0434 µM
- apparent Kd [4]: 0.0497 µM
